ARFGAP1 inh – rat ARFGAP1 inhibition. 0.26% of 360,000 active. Q62848. AID 651572. Arfgap1-stimulated ARF1 GTP hydrolysis, GDP FP detection. inhibition, % at 16.5 µM;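 active = inhibition above a per-plate limit, mean inhibition of low control wells plus 3 SD, cut at about 25% in these data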;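 note: 0% = DMSO wells with enzyme and 100% = wells lacking Arfgap1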
Target sequence (Q62848 1-136 limits assumed): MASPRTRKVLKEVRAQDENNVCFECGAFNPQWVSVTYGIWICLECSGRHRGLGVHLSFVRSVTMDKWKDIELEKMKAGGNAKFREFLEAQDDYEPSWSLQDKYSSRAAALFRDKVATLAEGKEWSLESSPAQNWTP
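Assay system: Rat Arfgap1 GAP domain (His6, aa 1-136), purified enzyme | Buffer or medium: HEPES 25 mM pH 7.5, NaCl 150 mM, MgCl2, DTT | Schedule: GTP hydrolysis reaction 2 h at 25 °C | Signal: FP of antibody-bound GDP Alexa 633 tracer, ex 620/em 688 nm | Measure: Percent inhibition of Arfgap1-stimulated GTP hydrolysis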
Rtt109 HAT inh – C. albicans Rtt109 histone acetyltransferase inhibition; inhibition, % at 34.9 µM; Q5AAJ8; 0.16% of 330,000 active; purified Rtt109/Vps75, ThioGlo CoA-SH fluorescence, 4 h;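 active = inhibition of at least 50% in every replicate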
FGF22 binding – FGF22 (human) thermal shift binding. recombinant FGF22 thermal shift, SYPRO orange fluorescence; percent of sucrose octasulfate shift, DMSO zero. AID 651658. activity (Tm shift, normalised), % at 9.99 µM. 1.5% of 340,000 active;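 active = mean Tm shift, scaled 0 neutral to 100 positive control, at about 1.3% or above, every replicate too, limit read from the data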
Target sequence (Q9HCT0 whole entry, looked up): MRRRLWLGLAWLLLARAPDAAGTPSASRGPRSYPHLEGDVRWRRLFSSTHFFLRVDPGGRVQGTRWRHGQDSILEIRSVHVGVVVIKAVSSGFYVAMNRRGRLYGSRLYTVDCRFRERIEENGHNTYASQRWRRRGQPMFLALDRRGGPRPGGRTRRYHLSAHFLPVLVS
ASAP1 GAP inh – inhibitors of human ASAP1 ArfGAP activity; inhibition, % at 16.5 µM; 0.19% of 360,000 active; ASAP1-stimulated ARF1 GTP hydrolysis, GDP FP detection; Q9ULH1; in the data active = inhibition above about 25%;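 note: 0% = vehicle with enzyme and substrate and 100% = no enzyme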
Efflux pump inh – antifungal efflux pump inhibition, Nile Red retention; S. cerevisiae Candida pump triplex; inhibition, % at 10 µM; 0.44% of 330,000 active; AID 485275;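 active = plate passing quality check with inhibition over a set limit, or well fluorescence over plate mean plus 4 SD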;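 note: Nile Red retained in pooled yeast measured as flow cytometry median fluorescence; 0% = buffer negative control and 100% = Enniatin B positive control; higher means more Nile Red kept so more efflux inhibition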
Active calls of the source: *; / = no result given. An excerpt weighted towards active compounds, which were near 1.9% of everything screened.

SMILES	ARFGAP1 inh	Rtt109 HAT inh	FGF22 binding	ASAP1 GAP inh	Efflux pump inh
CCCCNS(=O)(=O)c1ccc2nc(SCC(=O)Nc3sccc3C#N)[nH]c2c1	23	11	/	27*	0
CC(C)(C)c1ccccc1NC(=O)Cn1cnc2cc([N+](=O)[O-])ccc2c1=O	-9	1	43*	2	0
CN(Cc1cc(=O)n2ccsc2n1)c1ccccc1	3	1	44*	9	0
O=C(N/N=C/c1ccc2c(c1)OCO2)c1cc(-c2ccc(F)cc2)nc2ccccc12	-5	-2	0	16	-20
C[C@@H]1CN([C@H](C)CO)C(=O)c2cccc(NC(=O)Nc3ccccc3)c2O[C@H]1CN(C)Cc1ccc(Cl)c(Cl)c1	/	/	0	/	/
C[C@@H]1CCCCO[C@@H](CN(C)C(=O)Nc2ccc(F)cc2)[C@H](C)CN([C@H](C)CO)C(=O)c2cc(NS(=O)(=O)c3ccc(F)cc3)ccc2O1	/	/	0	/	/
COc1ccc(CCNC(=S)NCCc2c[nH]c3ccccc23)cc1	7	8	1.4*	14	0
COc1cccc(C(=O)NCC2(c3ccccc3)CCCC2)c1	13	/	43*	-5	0
CCN(CC)S(=O)(=O)c1ccc2c(c1)CC(C(=O)N1CCCC1)N2C(C)=O (configuration not stated)	17	-5	0	-10	0
Cc1ccc(-n2c(C)nnc2SCC(=O)NNC(=O)c2ccco2)cc1	4	-12	44*	-4	0
Cc1noc(C)c1COc1ccc(CC(=O)NCc2ccccc2)cc1	12	10	0	3	0
O=C(COC(=O)Cc1ccc(Br)cc1)NC1CC1	-9	-9	0	-9	0
COC(=O)N/N=C/c1ccc(-c2cc(Cl)ccc2Cl)o1	8	-2	/	4	1
Cc1ccc(/C=N\NC(=O)c2cc([N+](=O)[O-])cc([N+](=O)[O-])c2)o1	-7	3	/	-5	0
COc1ccc(NC(=O)N(C)C[C@H]2Oc3ccc(NS(=O)(=O)c4ccccc4)cc3C(=O)N([C@H](C)CO)C[C@H]2C)cc1	/	/	0	/	/
CCC(=O)N1[C@@H]2c3ccc(C4=CCCCC4)c(=O)n3C[C@H]1[C@H](CO)[C@H]2C(=O)N[C@@H](C)c1ccccc1	/	/	0	/	/
O=C(C1CCCO1)N1CCN(C(=S)Nc2ccc(Cl)cc2Cl)CC1 (configuration not stated)	5	53*	0	7	0
S=C1NCCOCCOCCOCCOCCNC(=S)N2CCOCCOCCN1CCOCC2	11	-5	0	-3	0
O=[N+]([O-])c1ccc(CSc2nnc(SCc3ccccc3)s2)cc1	-8	-2	44*	-14	0
O=[N+]([O-])c1ccc(S(=O)(=O)N2CCN(c3ccccn3)CC2)cc1	-4	/	43*	0	/
O=C(COC(=O)/C=C/c1cccc([N+](=O)[O-])c1)Nc1ccc(Cl)cn1	8	7	0	-4	0
Cc1nonc1CN(C)C(=O)c1ccc(OC2CCN(Cc3ccccn3)CC2)cc1	-5	7	44*	13	0
COCc1cc(C)nc(OCC(=O)N/N=C/c2ccccc2O)c1C#N	5	-2	44*	-22	0
Cc1ccc(NC(=O)COC(=O)c2cccnc2Cl)cc1S(=O)(=O)N1CCOCC1	-10	-1	0	5	0
CCO[C@@H]1OC(C(=O)O)=C[C@H](C2CC2)[C@H]1CCCO	10	1	44*	15	0
SMILES	ARFGAP1 inh	Rtt109 HAT inh	FGF22 binding	ASAP1 GAP inh	Efflux pump inh
C=CCN(C(=O)c1csnn1)C(C(=O)NCc1ccc(F)cc1)c1ccccc1F (configuration not stated)	8	-1	43*	-1	0
O=C(O)c1ccccc1Cc1nc2cc(Cl)ccc2c(=O)[nH]1	3	3	0	-8	0
O=C(Nc1cccc(-c2csc(Nc3ccc(Cl)cc3)n2)c1)c1cccc(C(F)(F)F)c1	6	-4	0	18	0
O=C(O)c1ccccc1OC(=O)C12CC3CC(CC(C3)C1)C2	-4	13	43*	-7	0
C[C@@H]1CN([C@@H](C)CO)S(=O)(=O)c2ccc(C#Cc3ccncc3)cc2O[C@H]1CN(C)C(=O)Nc1ccc2c(c1)OCO2	/	/	0	/	/
COCCn1c(SCC(=O)NNC(=O)c2ccccc2)nc2ccccc21	-2	2	0	0	0
CCCCNC(=O)c1onc(CSc2ccccc2)c1C(=O)O	-10	-14	0	3	0
Cc1cc(=O)oc2cc(OC(C)C)ccc12	-8	-21	/	-2	0
